Measured values as given in ChEMBL document CHEMBL3352721, “Identification, optimization, and pharmacology of acylurea GHS-R1a inverse agonists” (J Med Chem, 2014).
In brackets after ≈: the same amount, converted by molar mass. Activity calls are given as the source filed them. No cut-off for these calls is given here. Non-standard residues stand in square brackets, D forms with d. Residues, ends and D or L forms follow the SMILES beside them. dTrp(2-Me) = Cc1[nH]c2ccccc2c1C[C@@H](N)C(=O)O

Experiments:
[1] = test system: MDR1; assay: Efflux ratio in MDCK cells expressing MDR1 at 10 uM; assay type: ADME, cell-based, Canis lupus familiaris; conditions: dog
Method in brief: (§1)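 MDCK-MDR1 monolayers incubated with compound at 10 µM; permeability measured in both A→B and B→A directions, giving Papp A-B (x10^6 cm/s) and the efflux ratio.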

[2] = Lipophilicity, logD of the compound; assay type: physicochemical; conditions: octanol/water
[3] = biological target: Growth hormone secretagogue receptor type 1 (Homo sapiens, UniProt Q92847); assay: Displacement of [125I]human ghrelin from human GHS-R1a expressed in HEK cell membranes after 60 mins by gamma counting method; set-up: species or system HEK293
Sequence of Growth hormone secretagogue receptor type 1 (Q92847 whole entry): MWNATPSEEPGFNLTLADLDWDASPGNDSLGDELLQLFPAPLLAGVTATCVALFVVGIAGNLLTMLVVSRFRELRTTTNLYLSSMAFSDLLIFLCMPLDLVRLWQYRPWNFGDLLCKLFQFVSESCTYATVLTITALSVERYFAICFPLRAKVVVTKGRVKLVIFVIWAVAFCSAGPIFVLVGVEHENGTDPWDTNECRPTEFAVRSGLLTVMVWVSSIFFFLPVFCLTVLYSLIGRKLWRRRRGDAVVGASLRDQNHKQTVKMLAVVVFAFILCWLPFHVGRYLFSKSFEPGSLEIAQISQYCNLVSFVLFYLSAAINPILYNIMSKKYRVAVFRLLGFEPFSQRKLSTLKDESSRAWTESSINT

[4] = Cmax in CD1 mouse at 2 mg/kg, po by LC-MS/MS method; assay type: ADME, organism-based; set-up: dose 2 mg/kg, route oral; conditions: in vivo
Method in brief: (§2)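 Oral gavage in male HW rats, beagle dogs or CD-1 mice, vehicle Pluronic F127 in water. EDTA plasma was collected over 24 h and quantified by LC/MS/MS after acetonitrile precipitation. Cmax and bioavailability were obtained by non-compartmental analysis against IV data.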

[5] = test system: MDR1; assay: Apparent permeability in MDCK cells expressing MDR1 at 10 uM assessed as apical to basolateral side transport; assay type: ADME, cell-based, Canis lupus familiaris; conditions: dog; method in brief: as §1
[6] = Ratio of drug level in homogenized brain to plasma in Han-Wistar rat measured 1 hr after iv bolus then iv infusion by LC-MS/MS method; assay type: ADME, organism-based; conditions: read-out: BPR
Method in brief: (§3)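 Brain:plasma ratio in homogenized brain 1 h after IV bolus followed by IV infusion. The free ratio used free fractions measured in plasma and brain (brain slice method or brain homogenate).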

[7] = Cmax in Han-Wistar rat at 2 mg/kg, po by LC-MS/MS method; assay type: ADME, organism-based; set-up: dose 2 mg/kg, route oral; conditions: in vivo; method in brief: as §2
[8] = Ratio of free drug level in homogenized brain to plasma in Han-Wistar rat measured 1 hr after iv bolus then iv infusion by LC-MS/MS method; assay type: ADME, organism-based; conditions: read-out: BPR; method in brief: as §3
[9] = Aqueous solubility at pH 7.4 under thermodynamic conditions; assay type: physicochemical; conditions: buffer, read-out: Therm_solubility
Method in brief: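 Thermodynamic solubility measured from solid samples in aqueous medium at pH 7.4.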

[10] = Ratio of drug level in homogenized brain to plasma in CD1 mouse at 0.9 mg/kg, po measured after 6 hrs by LC-MS/MS method; assay type: ADME, organism-based; set-up: dose 0.9 mg/kg, route oral; conditions: read-out: BPR
Method in brief: (§4)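 CD-1 mice dosed PO in 1% Pluronic F127. Drug was measured in homogenized brain and in plasma 6 h after dosing and expressed as a brain:plasma ratio. The free ratio used free fraction measured in mouse plasma and rat brain (brain slice or brain homogenate).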

[11] = Ratio of free drug level in homogenized brain to plasma in CD1 mouse measured 6 hrs after oral dosing by LC-MS/MS method; assay type: ADME; method in brief: as §4
[12] = Ratio of drug level in homogenized brain to plasma in CD1 mouse at 2 mg/kg, po measured after 6 hrs by LC-MS/MS method; assay type: ADME, organism-based; set-up: dose 2 mg/kg, route oral; conditions: read-out: BPR; method in brief: as §4
[13] = test system: Mus musculus; assay: Increase in food intake in po dosed C57Bl6j mouse free feeding model measured in 2 hrs intervals; assay type: functional, organism-based
Method in brief: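 Male mice (C57Bl6j, GHSr1-/- or wild-type littermates) were acclimatized 3 weeks to reversed light-dark, then individually housed 7 days and grouped (n=10-12) by baseline intake and body weight. Suspensions in 1% Pluronic F127 or vehicle were gavaged at 10 mL/kg about 1 h before dark onset. Pre-weighed food was reweighed at 2, 4, 6 and 24 h.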

Row | Structure (SMILES) | efflux ratio at 10 µM [1] | logD [2] | IC50 [3] [nM] | Papp A→B at 10 µM [5] [×10⁻⁶ cm/s] | Cmax [7] [nM] | solubility thermodynamic [9] [µM] | also measured
1 | CN1CCC(S(=O)(=O)c2ccc3nc(NC(=O)NC(=O)c4cc(N5CCCC5)ccc4Cl)sc3c2)CC1 | 0.05 | 3.1 | 0.92 | 11 | – | – | Cmax [4]: 5800 nM
2 | CN1CCN(CCCS(=O)(=O)c2ccc3nc(NC(=O)NC(=O)c4cc(-n5cccn5)ccc4Cl)sc3c2)CC1 | 7.6 | 2 | 0.67 | 2.9 | 1200 | – | Kp at 1 h [6]: < 0.03
3 | CCOc1ccc(Cl)c(C(=O)NC(=O)Nc2nc3ccc(S(=O)(=O)CCCN4CCN(C)CC4)cc3s2)c1 | 5 | 2.4 | 0.31 | 2.8 | 4200 | – | Kp uu at 1 h [8]: 0.52; Kp at 1 h [6]: 0.052
4 | CS(=O)(=O)c1ccc2nc(NC(=O)NC(=O)c3ccccc3Cl)oc2c1 | – | 1.1 | > 10000 | – | – | 72 (≈ 28.4 µg/mL) | –
5 | CCN(CC)CCCS(=O)(=O)c1ccc2nc(NC(=O)NC(=O)c3cc(-n4cccc4)ccc3Cl)sc2c1 | 42 | 2.9 | 0.43 | 0.1 | 3600 | – | –
6 | COc1ccc2nc(NC(=O)NC(=O)c3c(Cl)cccc3Cl)sc2c1 | – | > 3.9 | 210 | – | – | < 0.71 | –
7 | Cc1cc(C)n(-c2ccc(Cl)c(C(=O)NC(=O)Nc3nc4ccc(S(=O)(=O)CCCN5CCN(C)CC5)cc4s3)c2)n1 | 76 | 2.5 | 1.3 | 0.44 | 78 | – | –
8 | CN1CCC(S(=O)(=O)c2ccc3nc(NC(=O)NC(=O)c4cc(N5CCCC5)c(C#N)cc4Cl)sc3c2)CC1 | 0.47 | 3 | 0.4 | 3 | – | – | Kp at 6 h [10]: 0.072; Cmax [4]: 840 nM; Kp uu at 6 h [11]: 0.38
9 | Cc1ccn(-c2ccc(C(=O)NC(=O)Nc3nc4ccc(S(=O)(=O)CCCN5CCN(C)CC5)cc4s3)c(Cl)c2)n1 | 0.86 | 2.6 | 0.48 | 3.5 | 220 | – | –
10 | CN1CCN(CCCS(=O)(=O)c2ccc3nc(NC(=O)NC(=O)c4cc(N5CCCC5)c(C#N)cc4Cl)sc3c2)CC1 | – | 2.8 | 0.24 | – | – | – | –
11 | Cc1ccnn1-c1ccc(Cl)c(C(=O)NC(=O)Nc2nc3ccc(S(=O)(=O)C4CCN(C)CC4)cc3s2)c1 | 15 | 2.6 | 33 | 1.1 | – | – | Kp at 6 h [12]: 0.9; Cmax [4]: 640 nM; Kp uu at 6 h [11]: 0.61
12 | CN1CCC(S(=O)(=O)c2ccc3nc(NC(=O)NC(=O)c4cc(-n5cccn5)ccc4Cl)sc3c2)CC1 | 2.5 | 2.5 | 15 | 3.9 | – | – | Cmax [4]: 1500 nM
13 | COc1ccc2nc(NC(=O)NC(=O)c3ccccc3Cl)sc2c1 | – | > 4 | 76 | – | – | 0.78 (≈ 0.282 µg/mL) | –
14 | CN(C)CCCS(=O)(=O)c1ccc2nc(NC(=O)NC(=O)c3ccccc3Cl)sc2c1 | 1.4 | 1.7 | – | 13 | – | 240 (≈ 115 µg/mL) | –
15 | CN1CCN(CCCS(=O)(=O)c2ccc3nc(NC(=O)NC(=O)c4cc(-n5cccc5)ccc4Cl)sc3c2)CC1 | 38 | 2.6 | 0.15 | 0.37 | 580 | – | –
16 | CN1CCN(CCCS(=O)(=O)c2ccc3nc(NC(=O)NC(=O)c4cc(C5CC5)ccc4Cl)sc3c2)CC1 | 9.1 | 2.9 | 0.33 | 2 | 1400 | – | Kp uu at 1 h [8]: 1.2; Kp at 1 h [6]: 0.18
17 | CS(=O)(=O)c1ccc2nc(NC(=O)NC(=O)c3cc(-n4cccc4)ccc3Cl)sc2c1 | – | 2.8 | – | – | – | – | –
18 | CN1CCN(CCCS(=O)(=O)c2ccc3nc(NC(=O)NC(=O)c4cc(-n5cccn5)c(Cl)cc4Cl)sc3c2)CC1 | 55 | 2.3 | – | 0.4 | 30 | – | –
19 | C#Cc1ccc(Cl)c(C(=O)NC(=O)Nc2nc3ccc(S(=O)(=O)CCCN4CCN(C)CC4)cc3s2)c1 | 3.3 | 2.3 | 5.1 | 3.3 | 1400 | – | Kp at 1 h [6]: < 0.03

Row | Structure (SMILES) | efflux ratio at 10 µM [1] | logD [2] | IC50 [3] [nM] | Papp A→B at 10 µM [5] [×10⁻⁶ cm/s] | Cmax [7] [nM] | solubility thermodynamic [9] [µM] | also measured
20 | CN1CCC(S(=O)(=O)c2ccc3nc(NC(=O)NC(=O)c4ccccc4Cl)sc3c2)CC1 | 0.9 | 2.2 | 65 | 17 | – | 69 (≈ 34 µg/mL) | –
21 | CCN(CC)CCCS(=O)(=O)c1ccc2nc(NC(=O)NC(=O)c3cc(N4CCOCC4)ccc3Cl)sc2c1 | 5.5 | 1.8 | 2.9 | 3.3 | 9400 | – | Kp at 1 h [6]: < 0.01
22 | CCc1ccc(Cl)c(C(=O)NC(=O)Nc2nc3ccc(S(=O)(=O)CCCN4CCN(C)CC4)cc3s2)c1 | 13 | 2.9 | 0.078 | 1.7 | 1500 | – | Kp uu at 1 h [8]: 0.04; Kp at 1 h [6]: 0.036
23 | COc1cc(Cl)c(C(=O)NC(=O)Nc2nc3ccc(S(=O)(=O)CCCN4CCN(C)CC4)cc3s2)cc1-n1cccn1 | 46 | 2.2 | – | 0.86 | – | – | –
24 | CN1CCCN(CCCS(=O)(=O)c2ccc3nc(NC(=O)NC(=O)c4ccccc4Cl)sc3c2)CC1 | 41 | 1 | 4.2 | 0.7 | – | 340 (≈ 187 µg/mL) | –
25 | CN1CCN(CCCS(=O)(=O)c2ccc3nc(NC(=O)NC(=O)c4cc(-c5ccccn5)ccc4Cl)sc3c2)CC1 | 19 | 2.5 | 0.69 | 0.52 | 1000 | – | –
26 | CCN(CC)CCCS(=O)(=O)c1ccc2nc(NC(=O)NC(=O)c3cc(-n4cccn4)ccc3Cl)sc2c1 | 12 | 2.1 | 3.9 | 0.71 | 1600 | – | –
27 | CN1CCN(CCCS(=O)(=O)c2ccc3nc(NC(=O)NC(=O)c4cc5c(ccn5C)cc4Cl)sc3c2)CC1 | 0.71 | 2.8 | 0.57 | 3.9 | 300 | – | Kp uu at 1 h [8]: 0.04; Kp at 1 h [6]: 0.049
28 | O=C(NC(=O)c1ccccc1Cl)Nc1nc2ccc(S(=O)(=O)CCN3CCCC3)cc2s1 | – | 2.7 | – | – | – | 64 (≈ 31.6 µg/mL) | –
29 | Cc1ccn(-c2ccc(Cl)c(C(=O)NC(=O)Nc3nc4ccc(S(=O)(=O)CCCN5CCN(C)CC5)cc4s3)c2)n1 | 14 | 2.6 | 0.53 | 0.68 | 410 | – | –
30 | CC(C)NCCS(=O)(=O)c1ccc2nc(NC(=O)NC(=O)c3ccccc3Cl)sc2c1 | – | 2.3 | – | – | – | 71 (≈ 34.2 µg/mL) | –
31 | CN1CCN(CCS(=O)(=O)c2ccc3nc(NC(=O)NC(=O)c4ccccc4Cl)sc3c2)CC1 | – | 1.5 | – | – | – | 240 (≈ 125 µg/mL) | –
32 | CCN(CC)CCCS(=O)(=O)c1ccc2nc(NC(=O)NC(=O)c3ccccc3Cl)sc2c1 | 2.7 | 1.7 | 13 | 5.4 | – | 280 (≈ 143 µg/mL) | –
33 | CN1CCN(CCCS(=O)(=O)c2ccc3nc(NC(=O)NC(=O)c4cccc(-n5cccn5)c4Cl)sc3c2)CC1 | 25 | 1.6 | – | 0.91 | 12 | – | –
34 | CN1CCN(CCCS(=O)(=O)c2ccc3nc(NC(=O)NC(=O)c4cc(N5CCCC5)ccc4Cl)sc3c2)CC1 | 0.55 | 3.1 | 0.29 | 4.5 | 640 | – | Kp at 1 h [6]: < 0.03
35 | COCCNCCCS(=O)(=O)c1ccc2nc(NC(=O)NC(=O)c3ccccc3Cl)sc2c1 | – | 1.3 | 8.6 | – | – | 87 (≈ 44.5 µg/mL) | –
36 | CS(=O)(=O)c1ccc2sc(NC(=O)NC(=O)c3ccccc3Cl)nc2c1 | – | 2.8 | 4700 | – | – | 3 (≈ 1.23 µg/mL) | –
37 | CS(=O)(=O)c1ccc2nc(NC(=O)NC(=O)c3ccccc3Cl)sc2c1 | – | 2.5 | 120 | – | – | < 0.47 | –
38 | Cc1[nH]c2ccccc2c1C[C@@H](NC(=O)[C@@H](N)Cc1c[nH]cn1)C(=O)N[C@@H](C)C(=O)N[C@@H](Cc1c[nH]c2ccccc12)C(=O)N[C@H](Cc1ccccc1)C(=O)N[C@@H](CCCCN)C(N)=O (H-H[dTrp(2-Me)]AW[dF]K-NH2) | – | – | – | – | – | – | Activity [13]: Active
